Here are results for six compounds from ChEMBL document CHEMBL1158154, “Design and synthesis of novel 2-pyridone peptidomimetic falcipain 2/3 inhibitors” (Bioorg Med Chem Lett, 2008).

In experiment [1] the target is T1, Cysteine protease falcipain-3 (Plasmodium falciparum, UniProt Q9NBA7).
T1 sequence (Q9NBA7 whole entry): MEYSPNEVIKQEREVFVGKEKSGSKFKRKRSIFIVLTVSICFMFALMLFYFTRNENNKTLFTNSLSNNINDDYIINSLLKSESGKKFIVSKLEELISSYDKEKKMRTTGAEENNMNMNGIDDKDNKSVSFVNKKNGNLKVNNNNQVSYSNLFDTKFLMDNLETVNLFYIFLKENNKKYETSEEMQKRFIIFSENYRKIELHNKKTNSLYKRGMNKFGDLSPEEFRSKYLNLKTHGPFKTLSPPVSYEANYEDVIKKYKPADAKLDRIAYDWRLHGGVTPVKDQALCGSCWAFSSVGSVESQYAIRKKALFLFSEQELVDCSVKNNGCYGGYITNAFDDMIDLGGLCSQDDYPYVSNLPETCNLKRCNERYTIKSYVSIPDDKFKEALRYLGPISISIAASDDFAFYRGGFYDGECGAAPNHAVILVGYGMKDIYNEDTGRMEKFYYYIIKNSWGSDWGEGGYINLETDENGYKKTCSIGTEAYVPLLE
Description: Inhibition of Plasmodium falciparum recombinant falcipain-3.

The test system of experiment [2] is Plasmodium falciparum. Put plainly: Antimalarial activity against Plasmodium falciparum Itg2 in human erythrocytes by [3H]hypoxanthine uptake. It counts as functional, organism-based.
For experiment [3], the system named is Plasmodium falciparum. Description: Antimalarial activity against chloroquine-sensitive Plasmodium falciparum 3D7 in human erythrocytes by [3H]hypoxanthine uptake. It counts as functional, organism-based. In outline: (§1)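 P. falciparum kept in continuous culture in human erythrocytes; compounds tested in triplicate on parasite-infected red cells. Growth read as parasite [3H]-hypoxanthine incorporation, and IC50 derived from it. TM6 is a chloroquine-resistant strain and 3D7 a chloroquine-sensitive strain.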

Experiment [4] relates to Plasmodium falciparum. Put plainly: Antimalarial activity against chloroquine-resistant Plasmodium falciparum TM6 in human erythrocytes by [3H]hypoxanthine uptake. It counts as functional, organism-based. Summed up: as §1
The target of experiment [5] is T2, Falcipain 2 (Plasmodium falciparum, UniProt Q9N6S8).
T2 sequence (Q9N6S8 whole entry): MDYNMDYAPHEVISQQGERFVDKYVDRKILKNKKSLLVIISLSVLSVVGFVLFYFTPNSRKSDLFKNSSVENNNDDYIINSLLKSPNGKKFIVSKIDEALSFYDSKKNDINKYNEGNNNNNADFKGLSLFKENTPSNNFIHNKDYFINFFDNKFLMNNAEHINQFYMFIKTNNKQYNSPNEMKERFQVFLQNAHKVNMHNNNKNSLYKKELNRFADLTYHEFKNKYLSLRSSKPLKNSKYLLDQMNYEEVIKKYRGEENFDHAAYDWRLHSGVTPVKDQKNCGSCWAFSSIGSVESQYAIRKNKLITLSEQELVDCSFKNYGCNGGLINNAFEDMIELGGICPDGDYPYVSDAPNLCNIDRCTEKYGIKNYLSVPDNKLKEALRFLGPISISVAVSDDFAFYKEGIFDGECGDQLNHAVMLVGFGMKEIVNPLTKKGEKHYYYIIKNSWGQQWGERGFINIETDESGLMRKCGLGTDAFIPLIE
Description: Inhibition of Plasmodium falciparum recombinant falcipain-2.

For `CC(C)C[C@H](NC(=O)N1CCOCC1)C(=O)N[C@H](/C=C/S(=O)(=O)c1ccccc1)CCc1ccccc1`, the values for the IC50 in experiment [1] and in experiment [2] were 0.021 µM and 0.003 µM, respectively.

On to `O=C[C@H](Cc1ccccc1)n1cccc(NC(=O)OCc2ccccc2)c1=O`, for which the IC50 (in general, the concentration that gives 50% inhibition) was found to be 37.3 µM in experiment [3] and 36 µM in experiment [4].

As for `O=C(Nc1cccn([C@H](/C=C/S(=O)(=O)c2ccccc2)Cc2ccccc2)c1=O)OCc1ccccc1`, the half-maximal inhibitory concentration (IC50) was 35.7 µM in experiment [3] and 36 µM in experiment [4].

`COC(=O)/C=C/[C@H](CCc1ccccc1)n1cccc(NC(=O)OCc2ccccc2)c1=O`: the IC50 in experiment [3] was 27.9 µM; in experiment [1], over 25 µM; in experiment [4], 35.3 µM; in experiment [5], 19 µM.

Take `O=C(Nc1cccn([C@H](/C=C/S(=O)(=O)c2ccccc2)CCc2ccccc2)c1=O)OCc1ccccc1`: the figures for the IC50 in experiment [3] and in experiment [4] were 5.7 µM and 9 µM, respectively.

For `O=C[C@H](CCc1ccccc1)n1cccc(NC(=O)OCc2ccccc2)c1=O`, the IC50 in experiment [3] is 31 µM; in experiment [1], over 25 µM; in experiment [4], 22.7 µM; in experiment [5], 10.9 µM.
